Measurements collected from several papers.
Values after ≈ are worked out from the molar mass of the structure shown.

CC(C)c1cccc(C(C)C)c1N=C1C(=O)N(Cc2ccc(Br)cc2)c2ccccc21 — IC50 (L02; cell growth or viability, MTT; 48 h): > 100 µM
C[C@H]1CNCCCN1c1nccc(-c2noc3c2CCC[C@@]32CCCc3sc(N)c(C#N)c32)n1 — EC50 (BaF3; cell growth or viability; 72 h): 188 nM
O=C1C(=Nc2ccc(Cl)cc2Br)c2ccccc2N1Cc1ccc([N+](=O)[O-])cc1 — IC50 (L02; cell growth or viability, MTT; 48 h): 20.4 µM
C[C@H]1CNCCCN1c1nccc(-c2noc([C@@]3(C)CCCc4sc(N)c(C#N)c43)n2)n1 — EC50 (BaF3; cell growth or viability; 72 h): 959 nM
Nc1nn2c(-c3ccco3)cc(-c3ccc(OCc4ccccc4)cc3)nc2c1N=Nc1ccc(F)cc1 — MIC (Saccharomyces cerevisiae; microbial growth, broth dilution; ATCC9763): 31.3 µg/mL (≈ 62 µM)
CCOC(=O)C1=C(CN2CCC[C@H]2C(=O)Nc2ccc(B(O)O)cc2)NC(c2nccs2)=N[C@H]1c1ccc(F)cc1Br — EC50 (Hepatitis B virus; viral replication, inhibitor, qPCR; HepDES19; 72 h): 1000 nM
CNC(=S)NN=Cc1ccc(F)cc1 — IC50 (Leishmania tropica; parasite growth, MTT; 72 h, promastigote): 441 µM
Cc1cccc(N=C2C(=O)Nc3ccccc32)c1 — IC50 (L02; cell growth or viability, MTT; 48 h): > 100 µM
CCOC(=O)C1=C(CN2CCC(C(=O)Nc3ccc(B4OC(C)(C)C(C)(C)O4)cc3)C2)NC(c2nccs2)=NC1c1ccc(F)cc1Br (stereo not drawn) — EC50 (Hepatitis B virus; viral replication, inhibitor, qPCR; HepDES19; 72 h): 770 nM
COc1ccc(C=NNC(=S)Nc2cccnc2)cc1 — IC50 (Leishmania tropica; parasite growth; J774.A1; 72 h, intracellular, amastigote): 350 µM
Cc1nc(NC(=O)N2CCC[C@H]2C(N)=O)sc1-c1ccnc(C(C)(C)C(F)(F)F)c1 — EC50 (CAL-51; cell growth or viability, ATP luminescence; 5 days): 26000 nM
CCOC(=O)C1=C(CN2CCC[C@H]2C(=O)Nc2cccc(B(O)O)c2)NC(c2nccs2)=N[C@H]1c1ccc(F)cc1Br — EC50 (Hepatitis B virus; viral replication, inhibitor, qPCR; HepDES19; 72 h): 1900 nM
O=C1C(=Nc2ccccc2Br)c2ccccc2N1Cc1ccccc1 — IC50 (L02; cell growth or viability, MTT; 48 h): 66.2 µM
CNC(=S)NN=Cc1ccc(O)c(OC)c1 — IC50 (Leishmania tropica; parasite growth, MTT; 72 h, promastigote): 200 µM
O=C1Nc2ccccc2C1=Nc1cccc(Cl)c1 — IC50 (L02; cell growth or viability, MTT; 48 h): 16 µM
C[C@H]1CNCCN1c1nccc(-c2onc3c2CCC[C@@]32CCCc3sc(N)c(C#N)c32)n1 — EC50 (BaF3; cell growth or viability; 72 h): 374 nM
Nc1ccn([C@@H]2CS[C@H](CO)O2)c(=O)n1 — EC50 (Hepatitis B virus; viral replication, inhibitor, qPCR; HepDES19; 72 h): 400 nM
O=C1C(=Nc2ccccc2I)c2ccccc2N1Cc1ccc([N+](=O)[O-])cc1 — IC50 (L02; cell growth or viability, MTT; 48 h): 56.3 µM
